Screens: PubChem, The Scripps Research Institute Molecular Screening Center
Sampled rows, rich in hits. Any-hit rate of the full collection: about 2.5%.
SIAE inh – blocks human sialic acid acetylesterase; Q9HAT2; SIAE FP-Rh probe binding, fluorescence polarization; inhibition, % at 9.66 µM; hit rate 0.69% among 370,000;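 active = inhibition above a cutoff: mean of compounds within the control limits plus 3 SD of those, cut at about 17% in these data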;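 note: 0% = plate median of compound wells and 100% = probe without SIAE protein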
PRMT1 inh – blocks human protein arginine methyltransferase 1; hit rate 1.3% among 370,000; inhibition, % at 2.79 µM; recombinant PRMT1, activity-based probe fluorescence polarization; AID 652257; Q99873;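 active = inhibition above about 21% made by adding two undisclosed values, limit read from the data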
TCR-CD3 inh – human TCR-CD3 binding inhibition; TAMRA-labeled TCR probe fluorescence, biochemical; inhibition, % at 9.4 µM; hit rate 0.37% among 360,000; in the data active = inhibition above about 19%;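 note: recombinant mutant TCR 2C K166C tagged with TAMRA read by polarization; 0% = receptor in buffer alone and 100% = receptor with positive control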
ABHD4 inh – inhibits mouse alpha/beta hydrolase domain 4; Q8VD66; purified mABHD4, FP-Rh probe fluorescence polarization; inhibition, % at 8.92 µM; hit rate 0.54% among 370,000; AID 720543;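 active = inhibition exceeding the mean over every tested compound plus 3 SD, cut at about 30% in these data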;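 note: 0% = plate median of compound wells and 100% = S159A mutant with DMSO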
Target sequence (Q8VD66 whole entry, looked up, the tested form may be a part): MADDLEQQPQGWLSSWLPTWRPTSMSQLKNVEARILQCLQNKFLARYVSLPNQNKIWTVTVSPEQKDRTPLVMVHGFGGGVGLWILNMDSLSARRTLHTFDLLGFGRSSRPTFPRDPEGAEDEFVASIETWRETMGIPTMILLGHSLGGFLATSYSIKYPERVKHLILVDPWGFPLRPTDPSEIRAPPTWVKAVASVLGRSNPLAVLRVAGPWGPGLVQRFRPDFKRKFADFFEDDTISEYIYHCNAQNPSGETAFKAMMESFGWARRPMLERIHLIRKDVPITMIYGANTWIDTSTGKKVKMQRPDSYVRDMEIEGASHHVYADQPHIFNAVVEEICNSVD
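Material: mouse ABHD4 enzyme, wild type; Benchmarks: S159A mutant high control, sample median low control; Buffer or medium: HEPES pH 7.0, NaCl, Pluronic buffer; Signal: fluorescence polarization; Read-out: percent inhibition of probe binding, normalized to plate controls; Timing: pre-incubation 45 min, probe exposure 60 min, at 25 °C; Dosing: 8.92 µM, single dose.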
HTRA1 inhibitor – inhibitors of human serine peptidase HTRA1 | hit rate 0.5% among 340,000 | Q92743 | inhibition, % at 5.96 µM | AID 504803 | recombinant HTRA1, FP-rhodamine activity-based probe, fluorescence polarization; in the data active = inhibition above about 36%;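 note: 0% = enzyme with DMSO and 100% = wells lacking enzyme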
The depositor's hits bear a star; / = not tested or not shown; ! = not confirmed by another sample.

SMILES	SIAE inh	PRMT1 inh	TCR-CD3 inh	ABHD4 inh	HTRA1 inhibitor
O=C(O)c1cc(S(=O)(=O)Nc2ccc3oc(=O)sc3c2)ccc1O	-2.5	85.8*	0.6	22.1	/
CCCC1CCC2(CCC(=O)N2CCOC)CC1 (stereo unspecified)	-0.5	-0.4	/	-1.1	/
Nc1nc(SCc2ccccc2)ns1	6.9	23.0*	5.6	-1.3	-2.1
O=C(C1CC1)n1ccc2ccc(-c3ccc4ccn(Cc5ccccc5)c4c3)cc21	1.5	1.0	/	-1.1	/
O=C1CSC(=S)N1N=C1CCCCCC1	-2.7	23.0*	7.7	6.4	1.8
COc1ccccc1CNC(=O)NCCCN1CCN(c2ccc(F)cc2)CC1	2.5	1.2	/	3.4	/
Cc1cc(=O)oc2cc(OC(C)C(=O)NCC3CCC(C(=O)O)CC3)ccc12 (stereo unspecified)	0.0	-3.2	9.1	-1.6	3.3
CCc1ccc(C(=O)CSc2ncn[nH]2)cc1	2.8	23.4*	-0.3	4.0	-1.7
CC1(C)Cc2c(c(=S)nc(-c3ccccc3)n2CCOCCO)CO1	-3.0	21.9*	6.6	3.1	-0.5
CC(=O)C1=C(c2cccc([N+](=O)[O-])c2)N(C(C)=O)n2c(C)nnc2S1	-1.6	75.5*	-1.3	-6.8	-0.1
O=C(CCN1C(=O)/C(=C/c2ccccc2)SC1=S)NC1CCS(=O)(=O)C1 (stereo unspecified)	4.8	-3.0	4.0	-4.4	-1.4
CCOC(=O)[C@]12CCCC3=C1N(CCC3)C(=O)[C@@H](CC(=O)NCCCN1CCCC1=O)C2	3.8	-4.2	/	2.7	/
O=C(NCc1ccco1)c1cnn2c(C(F)(F)F)cc(-c3cccs3)nc12	-1.6	23.3*	-7.5	3.3	-12.8
O=S(=O)(c1ccc(N=C2NN=C(c3cc(F)ccc3F)CS2)cc1)N1CCOCC1	-22.6	54.8*	5.5	-35.7	/
Cc1cccc(Cn2cc(COC(=O)NCC(C)C)nn2)c1	-0.5	-0.6	/	8.9	/
COc1ccc(-c2cc(C(=O)Nc3cc(OC)cc(C(=O)Nc4cccc(C(F)(F)F)c4)c3)[nH]n2)cc1	-123.4	0.0	68.3*!	-32.2	-101.9
CCCCC#CC(CC)NCc1ccc(OC)cc1OC (stereo unspecified)	-2.9	0.2	/	1.5	/
C=CCn1c(-c2ccccc2)nc(=S)c2c1CC(C)(C)OC2	0.0	4.4	-1.8	3.9	3.4
O=C(CCc1c[nH]c2ccccc12)N1CCN(c2ccc(O)cc2)CC1	4.8	22.2*	1.4	14.2	5.4
C=C(C)Cn1c(SCC(=O)N/N=C(\C)c2ccc([N+](=O)[O-])cc2)nnc1-c1ccc(Br)cc1	-6.2	-6.3	/	-7.0	/
N#Cc1ccc(Cn2ccc3ccc(-c4ccc5ccn(C(=O)C6CCCCC6)c5c4)cc32)cc1	-8.7	4.4	/	5.0	/
COc1ccc(O)c(/C=N/c2sc(C)c(C)c2C#N)c1	7.3	24.1*	6.9	0.9	4.5
CCN(CC)C1CC(=O)N(c2ccc(Br)cc2)C1=O (stereo unspecified)	8.9	46.2*	2.6	1.9	-1.5
O=C(O)c1ccnc(SCC(=O)c2ccccc2)c1	-4.6	22.9*	-3.7	-2.2	4.1
O=C(NNc1nc2ccccc2s1)c1ccc(F)cc1	0.0	2.5	-0.4	6.4	6.9
SMILES	SIAE inh	PRMT1 inh	TCR-CD3 inh	ABHD4 inh	HTRA1 inhibitor
CN(C)CCCN1c2ccc([N+](=O)[O-])cc2CCc2cc([N+](=O)[O-])ccc21	-1.0	22.1*	-5.5	2.5	1.2
CC(=O)Nc1ccc2nc(-c3ccccn3)[nH]c2c1	-4.0	0.1	-4.2	4.2	1.3
O=C(/C=C(\Nc1ccc(F)cc1)c1ccccc1)c1ccccc1	-5.1	-0.5	0.3	3.7	/
COc1ccc(-n2c(-c3ccc(Cl)cc3)c[nH]c2=S)cc1	4.8	23.8*	-12.2	-3.8	3.3
COc1ccccc1CNC(=O)C[C@H]1CC[C@H]2[C@H](COc3ccc(NS(=O)(=O)c4ccc(C)cc4)cc3C(=O)N2C)O1	7.5	-2.1	/	14.7	/
CCN1CCN(Cc2ccc(NC(=O)c3cc(NC(=O)c4cc(-c5ccc(OC)cc5)n[nH]4)cc(OC)c3)cc2C(F)(F)F)CC1	-136.4	-2.5	27.9*	-88.2	-105.2
